According to ChEMBL document CHEMBL4373712, “Bioactivatable Pseudotripeptidization of Cyclic Dipeptides To Increase the Affinity toward Oligopeptide Transporter 1 for Enhanced Oral Absorption: An Application to Cyclo(l-Hyp-l-Ser) (JBP485)” (J Med Chem, 2019):
Where a SMILES comes first, the peptide text is derived from it. [ ]: non-standard residue; d: D form. Hyp = O=C(O)[C@@H]1C[C@@H](O)CN1

Assays:
[1] = target: T1, Solute carrier family 15 member 1 (Rattus norvegicus, UniProt P51574); test: Substrate activity at PEPT1 in Sprague-Dawley rat jejunum assessed as effective permeability at 5 mM measured after 15 to 120 mins by HPLC analysis; assay type: ADME, tissue-based; conditions: 5000 µM
T1 sequence (P51574 whole entry): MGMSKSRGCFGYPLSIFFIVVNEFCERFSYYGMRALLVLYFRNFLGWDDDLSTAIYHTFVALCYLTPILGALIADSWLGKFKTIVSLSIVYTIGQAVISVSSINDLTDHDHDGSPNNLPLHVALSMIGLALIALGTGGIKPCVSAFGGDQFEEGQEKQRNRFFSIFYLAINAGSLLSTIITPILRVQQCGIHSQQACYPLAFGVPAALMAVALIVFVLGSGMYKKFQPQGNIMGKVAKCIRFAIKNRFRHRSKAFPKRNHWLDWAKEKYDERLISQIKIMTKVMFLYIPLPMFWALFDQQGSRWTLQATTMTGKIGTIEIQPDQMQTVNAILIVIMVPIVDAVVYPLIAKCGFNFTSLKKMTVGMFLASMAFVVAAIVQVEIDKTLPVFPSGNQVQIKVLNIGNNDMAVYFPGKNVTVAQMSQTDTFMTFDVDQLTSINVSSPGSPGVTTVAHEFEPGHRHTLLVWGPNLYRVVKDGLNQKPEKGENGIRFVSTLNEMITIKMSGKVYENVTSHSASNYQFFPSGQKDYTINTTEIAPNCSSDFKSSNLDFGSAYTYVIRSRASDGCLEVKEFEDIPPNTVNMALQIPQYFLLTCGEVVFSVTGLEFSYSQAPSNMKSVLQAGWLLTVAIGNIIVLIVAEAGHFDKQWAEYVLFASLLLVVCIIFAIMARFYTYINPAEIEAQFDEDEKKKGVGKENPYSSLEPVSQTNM
Outline: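 In situ single-pass jejunal perfusion in fasted (12 h) male SD rats anaesthetised with urethane 1.5 g/kg i.p. About 10 cm of jejunum was perfused at 0.2 mL/min with pH 6.0 HEPES buffer containing 5 mM compound. Outflow was collected 15–120 min after steady state and assayed by HPLC. Peff was calculated from outlet/inlet concentration and volume ratios and segment radius and length.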

[2] = target: T2, Solute carrier family 15 member 1 (Homo sapiens, UniProt P46059); test: Substrate activity at PEPT1 in human Caco2 cells assessed as protein-mediated drug uptake at 0.5 mM measured after 10 mins in pH 6 HBSS buffer by UPLC-MS/MS analysis; assay type: ADME, cell-based; conditions: caco-2, pH 6, 10 min, 500 µM
T2 sequence (P46059 whole entry): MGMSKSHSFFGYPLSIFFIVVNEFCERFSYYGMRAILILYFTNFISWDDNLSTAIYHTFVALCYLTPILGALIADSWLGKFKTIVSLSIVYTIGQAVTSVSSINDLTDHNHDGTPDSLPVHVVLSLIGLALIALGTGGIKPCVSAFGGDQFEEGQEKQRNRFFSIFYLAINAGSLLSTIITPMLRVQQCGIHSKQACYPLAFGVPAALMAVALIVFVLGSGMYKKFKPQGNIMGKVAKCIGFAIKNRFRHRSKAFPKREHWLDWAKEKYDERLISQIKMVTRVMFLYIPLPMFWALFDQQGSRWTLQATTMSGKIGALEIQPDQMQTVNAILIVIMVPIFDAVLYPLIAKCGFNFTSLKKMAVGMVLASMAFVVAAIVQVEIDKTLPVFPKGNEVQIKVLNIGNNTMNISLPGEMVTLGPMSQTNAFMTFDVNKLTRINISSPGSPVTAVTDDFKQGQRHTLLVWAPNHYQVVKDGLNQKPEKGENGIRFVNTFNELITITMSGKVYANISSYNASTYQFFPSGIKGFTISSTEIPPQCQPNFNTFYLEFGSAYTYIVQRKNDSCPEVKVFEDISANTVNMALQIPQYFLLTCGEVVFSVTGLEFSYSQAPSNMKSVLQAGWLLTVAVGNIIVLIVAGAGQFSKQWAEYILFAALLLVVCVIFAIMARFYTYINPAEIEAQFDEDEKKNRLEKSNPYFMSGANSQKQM
Outline: (§1)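 Caco-2 cells incubated 10 min with 0.5 mM compound in HBSS at pH 6.0 or pH 7.4, washed three times in ice-cold PBS pH 7.4, homogenised. Protein by DC assay; drug by UPLC-MS/MS; n=3.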

[3] = target: T2, Solute carrier family 15 member 1; test: Substrate activity at PEPT1 in human Caco2 cells assessed as inhibition of Gly-Sar uptake by LC-MS/MS analysis; assay type: cell-based
Outline: (§2)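 Caco-2 cells with 0.5 mM Gly-Sar probe substrate and competitor at 0.5–50 mM. IC50 by nonlinear fitting; n=3.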

[4] = Oral bioavailability in rat; assay type: ADME, organism-based; conditions: in vivo
[5] = target: T1, Solute carrier family 15 member 1; test: Ratio of compound effect for substrate activity at PEPT1 in Sprague-Dawley rat jejunum assessed as effective permeability in absence of non-metabolized PEPT1 substrate Gly-Sar to compound effect for substrate activity at PEPT1 in Sprague-Dawley rat jejunum assessed as effective permeability in presence of non-metabolized PEPT1 substrate Gly-Sar; assay type: ADME
[6] = target: T2, Solute carrier family 15 member 1; test: Substrate activity at PEPT1 in human Caco2 cells assessed as protein-mediated drug uptake at 0.5 mM measured after 10 mins in pH 7.4 HBSS buffer by UPLC-MS/MS analysis; assay type: ADME, cell-based; conditions: caco-2, pH 7.4, 10 min, 500 µM; outline: as §1
[7] = target: T2, Solute carrier family 15 member 1; test: Substrate activity at PEPT1 in human Caco2 cells assessed as inhibition of Gly-Sar uptake measured after 10 mins by UPLC-MS/MS analysis; assay type: cell-based; outline: as §2

Peff [1]: Permeable
Drug uptake [2]: Active
Ki [3]: 2500 µM
bioavailability [4]: ≤ 100%
Ratio [5]: 7.3
Drug uptake [6]: Not Active
IC50 [7]: 1760 µM
SMILES: O=C(O)[C@H](CO)NC(=O)[C@@H]1C[C@@H](O)CN1 (H-[Hyp]-Ser-OH)
